Reference: ChEMBL document CHEMBL5038571, “Design and Synthesis of EZH2-Based PROTACs to Degrade the PRC2 Complex for Targeting the Noncatalytic Activity of EZH2” (J Med Chem, 2021)
Each block holds one molecule with its values, some of them ahead of it. The source made the active and inactive calls. The rule behind the calls is not given here.

Columns and labels:
[1] = molecular target: T1, Protein cereblon/Histone-lysine N-methyltransferase EZH2 (Homo sapiens) (UniProt Q15910+Q96SW2); assay: PROTAC activity at CRBN E3 ligase/EZH2 in PRC2 complex in human WSUDLCL2 cells assessed as induction of SUZ12 degradation at up to 10 uM incubated for 72 hrs by Western blot analysis; type: cell-based; conditions: dose microM <=10, time 72.0 hrs
T1 sequence (Q15910 whole entry, looked up): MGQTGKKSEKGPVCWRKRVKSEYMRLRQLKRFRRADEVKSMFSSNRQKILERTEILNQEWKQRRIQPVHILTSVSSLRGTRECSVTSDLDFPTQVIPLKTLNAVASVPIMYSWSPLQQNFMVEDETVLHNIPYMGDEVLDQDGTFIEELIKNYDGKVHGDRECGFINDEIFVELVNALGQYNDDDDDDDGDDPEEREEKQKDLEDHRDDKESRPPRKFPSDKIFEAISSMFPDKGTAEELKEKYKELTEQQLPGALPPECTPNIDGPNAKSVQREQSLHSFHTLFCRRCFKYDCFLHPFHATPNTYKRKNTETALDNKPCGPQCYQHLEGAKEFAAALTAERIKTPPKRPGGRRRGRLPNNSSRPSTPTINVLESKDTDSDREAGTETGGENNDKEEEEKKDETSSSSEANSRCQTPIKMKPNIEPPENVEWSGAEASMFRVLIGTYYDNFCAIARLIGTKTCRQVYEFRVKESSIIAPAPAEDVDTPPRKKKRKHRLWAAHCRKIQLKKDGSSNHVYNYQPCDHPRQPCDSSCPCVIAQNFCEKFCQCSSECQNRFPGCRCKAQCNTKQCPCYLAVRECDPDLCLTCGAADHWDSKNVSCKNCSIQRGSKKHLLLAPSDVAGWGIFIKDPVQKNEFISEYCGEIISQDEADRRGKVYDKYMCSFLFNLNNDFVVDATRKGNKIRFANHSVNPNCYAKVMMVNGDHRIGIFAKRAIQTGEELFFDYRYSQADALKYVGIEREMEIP
T1 sequence (Q96SW2 whole entry, looked up): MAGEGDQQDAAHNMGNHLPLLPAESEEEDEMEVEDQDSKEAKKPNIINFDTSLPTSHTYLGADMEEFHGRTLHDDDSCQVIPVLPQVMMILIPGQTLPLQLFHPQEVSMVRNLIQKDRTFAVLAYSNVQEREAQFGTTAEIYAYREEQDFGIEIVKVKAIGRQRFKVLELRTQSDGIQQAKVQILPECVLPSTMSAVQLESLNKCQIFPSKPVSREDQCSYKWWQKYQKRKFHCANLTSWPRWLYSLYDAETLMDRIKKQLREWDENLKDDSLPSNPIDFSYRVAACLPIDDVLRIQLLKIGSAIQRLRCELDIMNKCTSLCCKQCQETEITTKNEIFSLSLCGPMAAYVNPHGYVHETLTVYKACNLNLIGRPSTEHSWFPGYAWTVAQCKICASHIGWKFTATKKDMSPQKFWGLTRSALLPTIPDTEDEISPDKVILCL

[2] = test system: A549; assay: Downregulation of CENPK mRNA expression in human A549 cells at 10 uM incubated for 48 hrs by qRT-PCR analysis; type: functional, cell-based
How it was run: (§1)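 Cells treated 48 h. Total RNA extracted with Trizol, reverse-transcribed, and SYBR RT-qPCR run: 95 °C 30 s, then 40 cycles of 95 °C 6 s and 60 °C 20 s. mRNA normalized to the DMSO-treated group. Mean SD of three independent experiments, t-test versus DMSO.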

[3] = test system: A549; assay: Downregulation of CEP76 mRNA expression in human A549 cells at 10 uM incubated for 48 hrs by qRT-PCR analysis; type: functional, cell-based; how it was run: as §1
[4] = test system: MDA-MB-468; assay: Downregulation of […] mRNA expression in human MDA-MB-468 cells at 10 uM incubated for 48 hrs by qRT-PCR analysis; type: functional, cell-based; how it was run: as §1
[5] = test system: MDA-MB-468; assay: Downregulation of CEP76 mRNA expression in human MDA-MB-468 cells at 10 uM incubated for 48 hrs by qRT-PCR analysis; type: functional, cell-based; how it was run: as §1
[6] = test system: MDA-MB-468; assay: Downregulation of CHEK1 mRNA expression in human MDA-MB-468 cells at 10 uM incubated for 48 hrs by qRT-PCR analysis; type: functional, cell-based; how it was run: as §1
[7] = test system: A549; assay: Downregulation of TACC3 mRNA expression in human A549 cells at 10 uM incubated for 48 hrs by qRT-PCR analysis; type: functional, cell-based; how it was run: as §1
[8] = test system: MDA-MB-468; assay: Downregulation of TACC3 mRNA expression in human MDA-MB-468 cells at 10 uM incubated for 48 hrs by qRT-PCR analysis; type: functional, cell-based; how it was run: as §1
[9] = test system: NCI-H1299; assay: Downregulation of CHEK1 mRNA expression in human NCI-H1299 cells at 10 uM incubated for 48 hrs by qRT-PCR analysis; type: functional, cell-based; how it was run: as §1
[10] = test system: NCI-H1299; assay: Downregulation of TACC3 mRNA expression in human NCI-H1299 cells at 10 uM incubated for 48 hrs by qRT-PCR analysis; type: functional, cell-based; how it was run: as §1
[11] = molecular target: T1, Protein cereblon/Histone-lysine N-methyltransferase EZH2 (Homo sapiens); assay: PROTAC activity at CRBN E3 ligase/EZH2 in PRC2 complex in human WSUDLCL2 cells assessed as induction of EZH2 degradation at up to 10 uM incubated for 72 hrs by Western blot analysis; type: cell-based; conditions: dose microM <=10, time 72.0 hrs
[12] = test system: NCI-H1299; assay: Downregulation of […] mRNA expression in human NCI-H1299 cells at 10 uM incubated for 48 hrs by qRT-PCR analysis; type: functional, cell-based; how it was run: as §1
[13] = test system: A549; assay: Downregulation of CHEK1 mRNA expression in human A549 cells at 10 uM incubated for 48 hrs by qRT-PCR analysis; type: functional, cell-based; how it was run: as §1
[14] = test system: NCI-H1299; assay: Downregulation of ARL6IP mRNA expression in human NCI-H1299 cells at 10 uM incubated for 48 hrs by qRT-PCR analysis; type: functional, cell-based; how it was run: as §1
[15] = molecular target: T1, Protein cereblon/Histone-lysine N-methyltransferase EZH2 (Homo sapiens); assay: PROTAC activity at CRBN E3 ligase/EZH2 in PRC2 complex in human WSUDLCL2 cells assessed as induction of EED degradation at up to 10 uM incubated for 72 hrs by Western blot analysis; type: cell-based; conditions: dose microM <=10, time 72.0 hrs
[16] = test system: NCI-H1299; assay: Downregulation of CEP76 mRNA expression in human NCI-H1299 cells at 10 uM incubated for 48 hrs by qRT-PCR analysis; type: functional, cell-based; how it was run: as §1
[17] = test system: WSUDLCL2; assay: Antiproliferative activity against human WSUDLCL2 cells harboring EZH2-Y641F mutant assessed as inhibition of cell growth at 10 uM incubated for 9 days by optical microscopic analysis; type: functional, cell-based; conditions: time 9.0 day
How it was run: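 WSU-DLCL-2 cells seeded at 5 × 10³ per well, incubated 24 h, then exposed to 10 μM compound for 9 days with medium refreshed. Cells photographed and counted on days 1, 3, 5, 7 and 9. Mean SD of three independent experiments, t-test versus DMSO.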

[18] = test system: MDA-MB-468; assay: Downregulation of CENPK mRNA expression in human MDA-MB-468 cells at 10 uM incubated for 48 hrs by qRT-PCR analysis; type: functional, cell-based; how it was run: as §1
[19] = test system: NCI-H1299; assay: Antiproliferative activity against human NCI-H1299 cells harboring SWI/SNF mutant assessed as inhibition of cell growth at 10 uM treated for 9 days by optical microscopic analysis; type: functional, cell-based; conditions: time 9.0 day
How it was run: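 Cells seeded at 5 × 10³ per well, grown 24 h, then exposed to compound at 10 μM for 9 days with medium refreshed. Cells were photographed and counted on days 1, 3, 5, 7 and 9. For lines 1-2, EZH2-targeting or control shRNA was induced in the cells. Mean SD of three independent experiments; t-test against control.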

[20] = test system: A549; assay: Downregulation of ARL6IP mRNA expression in human A549 cells at 10 uM incubated for 48 hrs by qRT-PCR analysis; type: functional, cell-based; how it was run: as §1
[21] = test system: MDA-MB-468; assay: Downregulation of ARL6IP mRNA expression in human MDA-MB-468 cells at 10 uM incubated for 48 hrs by qRT-PCR analysis; type: functional, cell-based; how it was run: as §1
[22] = test system: A549; assay: Downregulation of […] mRNA expression in human A549 cells at 10 uM incubated for 48 hrs by qRT-PCR analysis; type: functional, cell-based; how it was run: as §1
[23] = test system: NCI-H1299; assay: Downregulation of CENPK mRNA expression in human NCI-H1299 cells at 10 uM incubated for 48 hrs by qRT-PCR analysis; type: functional, cell-based; how it was run: as §1
[24] = molecular target: T1, Protein cereblon/Histone-lysine N-methyltransferase EZH2 (Homo sapiens); assay: PROTAC activity at CRBN E3 ligase/EZH2 in PRC2 complex in human WSUDLCL2 cells assessed as reduction in H3K27me3 level at up to 10 uM incubated for 72 hrs by Western blot analysis; type: cell-based; conditions: dose microM <=10, time 72.0 hrs
[25] = molecular target: T1, Protein cereblon/Histone-lysine N-methyltransferase EZH2 (Homo sapiens); assay: PROTAC activity at CRBN E3 ligase/EZH2 in PRC2 complex in human WSUDLCL2 cells assessed as reduction in H3K27me3 level at 1 uM incubated for 48 hrs by Western blot analysis; type: cell-based
How it was run: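 WSU-DLCL-2 cells treated 48 h (1 μM for the single-concentration screen), lysed; SDS-PAGE, nitrocellulose transfer, 5% milk block, primary antibody 4 °C overnight, chemiluminescence. Bands quantified by densitometry, normalized to GAPDH, expressed relative to DMSO-treated cells; mean ± SD of three independent experiments, t-test.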

[26] = molecular target: T1, Protein cereblon/Histone-lysine N-methyltransferase EZH2 (Homo sapiens); assay: PROTAC activity at CRBN E3 ligase/EZH2 in PRC2 complex in human WSUDLCL2 cells assessed as induction of EZH2 degradation incubated for 72 hrs by Western blot analysis; type: cell-based; conditions: dose 0-10 µM
[27] = molecular target: T1, Protein cereblon/Histone-lysine N-methyltransferase EZH2 (Homo sapiens); assay: PROTAC activity at CRBN E3 ligase/EZH2 in PRC2 complex in human WSUDLCL2 cells assessed as reduction in H3K27me3 level incubated for 72 hrs by Western blot analysis; type: cell-based; conditions: dose 0-10 µM
[28] = molecular target: Histone-lysine N-methyltransferase EZH2 (Homo sapiens, UniProt Q15910); type: cell-based, Sf9
Histone-lysine N-methyltransferase EZH2, sequence (Q15910 whole entry): as the sequence (Q15910 whole entry, looked up) above

Activity [1]: inactive | Activity [11]: inactive | Activity [15]: inactive | Activity [24]: Active
Structure (SMILES): CC[C@H](C)n1cc(C)c2c(C(=O)NCc3c(C)cc(C)[nH]c3=O)cc(-c3ccc(N4CCNCC4)nc3)cc21
Activity [2]: inactive | Activity [3]: inactive | Activity [4]: inactive | Activity [5]: inactive | Activity [6]: inactive | Activity [7]: inactive | Activity [8]: inactive | Activity [9]: inactive | Activity [10]: inactive | Activity [12]: inactive | Activity [13]: inactive | Activity [14]: inactive | Activity [16]: inactive | Activity [17]: Active | Activity [18]: inactive | Activity [19]: inactive | Activity [20]: inactive | Activity [21]: inactive | Activity [22]: inactive | Activity [23]: inactive

Activity [1]: Active | Activity [25]: Active | Activity [26]: Dose-Dependent Effect | Activity [15]: Active | Activity [27]: Dose-Dependent Effect | IC50 [28]: 61 nM
Structure (SMILES): CC[C@H](C)n1cc(C)c2c(C(=O)NCc3c(C)cc(C)[nH]c3=O)cc(-c3ccc(N4CCN(CCCCCCCCCCCCOc5cccc6c5C(=O)N(C5CCC(=O)NC5=O)C6=O)CC4)nc3)cc21 (stereo not given in full)
